Assay results from different studies.
Compare with care: the assays were run in different laboratories.
SLC6A2: Sodium-dependent noradrenaline transporter (SLC6A2, Homo sapiens, UniProt P23975)
MPO: Myeloperoxidase (MPO, Homo sapiens, UniProt P05164)

OC[C@@]12C[C@@H]1[C@@H](n1cnc3c(NCCCCCCc4ccccc4)nc(I)nc31)[C@H](O)[C@@H]2O  inhibition (SLC6A2; ligand displacement, radioligand; 10 µM): 52%
CC(=O)N[C@H](CCCNC(=N)N)C(=O)N[C@H]1CSSC[C@@H](C(N)=O)NC(=O)[C@H](Cc2c[nH]c3ccccc23)NC(=O)[C@H](CCCNC(=N)N)NC(=O)[C@@H](Cc2ccccc2)NC(=O)[C@H](Cc2c[nH]cn2)NC(=O)[C@H](CCC(=O)O)NC1=O  Emax (Melanocortin receptor 4 (MC4R, Homo sapiens, UniProt P32245); cAMP, agonist; CHO-K1): 100%
CCCCC[C@H](O)/C=C/[C@H]1C(=O)C[C@H](O)[C@@H]1C/C=C\CCCC(=O)O  Emax (Prostaglandin D2 receptor (PTGDR, Homo sapiens, UniProt Q13258); G protein activation, agonist, BRET): 101%
O[C@@H]1[C@H](O)[C@@H]2C[C@@H]2[C@H]1n1cnc2c(NCCC3CC3)ncnc21  inhibition (SLC6A2; transporter uptake, inhibitor, radiometric; HEK293; 10 µM): 0%
COc1ccc(Cl)cc1-c1cc(=O)[nH]c(=S)n1CC(N)=O  remaining activity (MPO; enzyme activity, inhibitor; 10 µM): 2.31%
CCCCC(=O)Nc1ccc(-c2ccc3ncn(CCC)c(=O)c3c2)cn1  remaining binding (Tyrosine-protein kinase Fgr (FGR, Homo sapiens, UniProt P09769); binding, competition with immobilised ligand; 0.5 µM): 100%
C1=C/COCc2cc(ccc2OCCN2CCCC2)Nc2nccc(n2)-c2cccc(c2)COC/1  remaining binding (Peripheral plasma membrane protein CASK (CASK, Homo sapiens, UniProt O14936); binding; 0.1 µM): 81%
Cc1cc(O)c(-c2ccc([C@@H](C)CN(C)C)cc2)c2c1[nH]c(=O)c1sccc12  inhibition (Extracellular serine/threonine protein kinase FAM20C (FAM20C, Homo sapiens, UniProt Q8IXL6); cell-free assay, inhibitor; 0.1 µM, lysate): -0.829%
NC/C(=C\F)COc1cccc(Cn2c(=S)[nH]c(=O)c3[nH]cnc32)c1  inhibition (MPO; enzyme activity, inhibitor, fluorescence; 0.3333 µM): 98.5%
CCOC(=O)[C@@]12C[C@@H]1[C@@H](n1cnc3c(NCCCCCCc4ccccc4)nc(I)nc31)[C@H](O)[C@@H]2O  inhibition (SLC6A2; ligand displacement, radioligand; 10 µM): 52%
CC(C)OCCn1c(=S)[nH]c(=O)c2[nH]ccc21  remaining activity (MPO; enzyme activity, inhibitor; 0.68 µM): 27.6%
N#CC[C@@]12C[C@@H]1[C@@H](n1cnc3c(NCCCCCc4ccccc4)nc(I)nc31)[C@H](O)[C@@H]2O  inhibition (SLC6A2; ligand displacement, radioligand; 10 µM): 4%
COc1ccc2oc(-c3ccc4nc(N)oc4c3)c/c(=N\c3ccccc3NC(=O)CCN)c2c1  remaining binding (Fibroblast growth factor receptor 1 (FGFR1, Homo sapiens, UniProt P11362, V561M); binding; 1 µM): 97%
